The species named for series [1] is Homo sapiens. The series can be described thus: Selectivity index, ratio of IC50 for human recombinant monoamine oxidase-A to IC50 for human recombinant monoamine oxidase-B. The essentials:
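Selectivity for MAO-B, given as IC50(MAO-A)/IC50(MAO-B). Both IC50s came from recombinant human enzymes, with kynuramine oxidation to fluorescent […] read at ex 310 / em 400 nm in alkaline medium.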

Series [2] has as its target T1, Amine oxidase [flavin-containing] B (Homo sapiens, UniProt P27338).
T1 sequence (P27338 whole entry): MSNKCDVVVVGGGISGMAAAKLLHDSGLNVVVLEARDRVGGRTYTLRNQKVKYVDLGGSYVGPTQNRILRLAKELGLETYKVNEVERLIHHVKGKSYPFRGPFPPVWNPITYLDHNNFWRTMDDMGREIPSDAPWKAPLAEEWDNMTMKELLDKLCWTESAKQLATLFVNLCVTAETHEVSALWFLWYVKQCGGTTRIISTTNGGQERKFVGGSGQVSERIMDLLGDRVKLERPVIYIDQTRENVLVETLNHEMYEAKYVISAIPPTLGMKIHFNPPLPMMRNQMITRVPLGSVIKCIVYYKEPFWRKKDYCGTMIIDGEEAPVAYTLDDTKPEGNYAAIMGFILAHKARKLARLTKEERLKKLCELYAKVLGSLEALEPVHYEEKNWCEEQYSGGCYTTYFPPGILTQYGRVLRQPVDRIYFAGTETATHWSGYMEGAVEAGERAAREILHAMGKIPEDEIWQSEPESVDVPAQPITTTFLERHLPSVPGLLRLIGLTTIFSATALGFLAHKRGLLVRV
The series can be described thus: Inhibition of human recombinant monoamine oxidase-B assessed as kynuramine conversion to 6-hydroxyquinoline after 20 mins by fluorescence spectrophotometric analysis.

Series [3] deals with T2, Amine oxidase [flavin-containing] A (Homo sapiens, UniProt P21397).
T2 sequence (P21397 whole entry): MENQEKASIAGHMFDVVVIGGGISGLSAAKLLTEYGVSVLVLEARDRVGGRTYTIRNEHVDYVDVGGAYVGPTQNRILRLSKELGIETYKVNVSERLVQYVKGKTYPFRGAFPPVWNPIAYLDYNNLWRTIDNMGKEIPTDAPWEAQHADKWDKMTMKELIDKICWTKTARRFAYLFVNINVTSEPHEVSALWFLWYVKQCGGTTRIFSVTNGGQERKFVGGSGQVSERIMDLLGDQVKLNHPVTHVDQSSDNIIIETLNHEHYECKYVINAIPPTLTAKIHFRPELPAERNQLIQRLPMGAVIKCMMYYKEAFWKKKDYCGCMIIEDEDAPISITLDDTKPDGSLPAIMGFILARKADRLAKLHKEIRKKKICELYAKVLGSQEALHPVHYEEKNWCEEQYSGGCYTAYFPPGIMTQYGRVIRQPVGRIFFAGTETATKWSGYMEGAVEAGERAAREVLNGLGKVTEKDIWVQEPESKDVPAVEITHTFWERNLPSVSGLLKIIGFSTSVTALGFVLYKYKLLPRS
Nature of the series: Inhibition of human recombinant monoamine oxidase-A assessed as kynuramine conversion to […] after 20 mins by fluorescence spectrophotometric analysis.

Series [4] deals with T1, Amine oxidase [flavin-containing] B. The series can be described thus: Inhibition of human recombinant monoamine oxidase-B assessed as kynuramine conversion to […] at 100 uM after 20 mins by fluorescence spectrophotometric analysis.
For series [5] the target is unchanged. The series can be described thus: Ratio of phthalide IC50 to compound IC50 for human recombinant monoamine oxidase-B.
In series [6] the target is T3, Amine oxidase [flavin-containing] B (Rattus norvegicus, UniProt P19643).
T3 sequence (P19643 whole entry): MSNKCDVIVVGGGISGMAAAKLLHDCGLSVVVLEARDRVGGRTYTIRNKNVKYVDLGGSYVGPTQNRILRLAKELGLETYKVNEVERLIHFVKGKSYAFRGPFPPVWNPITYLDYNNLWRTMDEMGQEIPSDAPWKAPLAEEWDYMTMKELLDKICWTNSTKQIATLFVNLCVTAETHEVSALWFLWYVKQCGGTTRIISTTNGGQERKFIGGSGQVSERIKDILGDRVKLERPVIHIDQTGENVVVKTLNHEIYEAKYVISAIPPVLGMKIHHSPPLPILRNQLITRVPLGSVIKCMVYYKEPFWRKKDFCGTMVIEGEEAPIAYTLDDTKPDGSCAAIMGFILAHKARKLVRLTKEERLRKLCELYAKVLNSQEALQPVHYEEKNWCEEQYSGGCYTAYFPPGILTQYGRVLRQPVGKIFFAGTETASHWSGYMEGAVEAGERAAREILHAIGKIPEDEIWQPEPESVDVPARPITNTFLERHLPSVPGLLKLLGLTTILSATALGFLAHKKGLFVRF
The series can be described thus: Inhibition of rat brain monoamine oxidase-B.

Series [7] concerns the target T2, Amine oxidase [flavin-containing] A. Nature of the series: Competitive inhibition of human recombinant monoamine oxidase-A using kynuramine as substrate by Cheng and Prusoff equation analysis.
For series [8] the target is unchanged. Nature of the series: Competitive inhibition of human recombinant monoamine oxidase-A using kynuramine as substrate by Lineweaver-Burk plot analysis. The essentials: (§1)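 Recombinant human MAO-A or MAO-B with kynuramine as substrate. Initial rates were recorded at 4 substrate concentrations, without inhibitor and with three inhibitor concentrations. Lineweaver–Burk (1/v vs 1/[S]) plots were built from these rates. Product […] was read by fluorescence in alkaline medium (ex 310 nm, em 400 nm).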

Series [9] shares this target. The series can be described thus: Reversible inhibition of human recombinant monoamine oxidase-A using kynuramine as substrate assessed as residual enzyme activity treated at 100 times IC50 preincubated for 30 mins prior to substrate addition followed by 100 fold dilution measured after 20 mins by fluorescence spectrophotometric analysis relative to control.
For series [10] the target is unchanged. The series can be described thus: Reversible inhibition of human recombinant monoamine oxidase-A using kynuramine as substrate assessed as residual enzyme activity treated at 10 times IC50 preincubated for 30 mins prior to substrate addition followed by 100 fold dilution measured after 20 mins by fluorescence spectrophotometric analysis relative to control.

In series [11] the target is T1, Amine oxidase [flavin-containing] B. The series can be described thus: Quasi-reversible inhibition of human recombinant monoamine oxidase-B using kynuramine as substrate treated at 10 to 100 times IC50 preincubated for 30 mins prior to substrate addition followed by 100 fold dilution measured after 20 mins by fluorescence spectrophotometric analysis.
The target is the same in series [12]. Nature of the series: Competitive inhibition of human recombinant monoamine oxidase-B using kynuramine as substrate by Morrison equation analysis.
The target is the same in series [13]. Nature of the series: Competitive inhibition of human recombinant monoamine oxidase-B using kynuramine as substrate by Cheng and Prusoff equation analysis.
The target is the same in series [14]. The series can be described thus: Competitive inhibition of human recombinant monoamine oxidase-B using kynuramine as substrate by Lineweaver-Burk plot analysis. The essentials:
as §1

The target is the same in series [15]. The series can be described thus: Reversible inhibition of human recombinant monoamine oxidase-B using kynuramine as substrate assessed as residual enzyme activity treated at 100 times IC50 preincubated for 30 mins prior to substrate addition followed by 100 fold dilution measured after 20 mins by fluorescence spectrophotometric analysis relative to control.

Series [16] shares this target. The series can be described thus: Reversible inhibition of human recombinant monoamine oxidase-B using kynuramine as substrate assessed as residual enzyme activity treated at 10 times IC50 preincubated for 30 mins prior to substrate addition followed by 100 fold dilution measured after 20 mins by fluorescence spectrophotometric analysis relative to control.
Series [17] concerns the target T2, Amine oxidase [flavin-containing] A. Nature of the series: Irreversible inhibition of human recombinant monoamine oxidase-A using kynuramine as substrate assessed as residual enzyme activity treated at 10 times IC50 preincubated for 30 mins prior to substrate addition followed by 100 fold dilution measured after 20 mins by fluorescence spectrophotometric analysis relative to control.

SMILES strings stand for the structures.

The term IC50 denotes the concentration that inhibits the measured activity by half. Regarding `O=C1OCc2ccc(OCc3ccc(Br)cc3)cc21`, in [1], the Ratio IC50 was found to be 96. Further, the IC50 came to 2.4 nM in [2] and 227 nM in series [3].
For `O=C1OCc2ccc(OCc3ccc(I)cc3)cc21`, in that order: 189, 1.8 nM and 344 nM.
For `O=C1OCc2ccc(OCc3ccc(F)cc3)cc21`, in that order: 84, 6.4 nM and 542 nM.
Take `Cc1ccc(COc2ccc3c(c2)C(=O)OC3)cc1`: the Ratio IC50 in series [1] worked out at 118. In addition, the IC50 in series [2] stood at 9 nM; in series [3], 1060 nM.
In the case of `O=C1OCc2ccc(OCCc3ccc(Cl)cc3)cc21`, the Ratio IC50 in series [1] was determined as 10. In addition, the IC50 was 48 nM in series [2] and 498 nM in series [3].
For `O=C1OCc2ccc(OCCOc3ccc(Br)cc3)cc21`, in series [1], the Ratio IC50 stood at 20. Also, the IC50 in series [2] came out at 12 nM; in [3], 240 nM.
As to `O=C1OCc2ccc(NCc3ccccc3)cc21`, the “inhibition (INH)” value in series [4] is recorded as “Not Active”. The IC50 in series [3] worked out at 59900 nM.
Take `O=C1OCc2ccc(OCc3ccccc3)cc21`: the “Ratio IC50” value stood at 1000 in [5] and 50 in series [1]. Also, the results for the IC50 in series [2], in [3] and in series [6] were 24 nM, 1190 nM and 230 nM, respectively.
For the compound `O=C1OCc2ccccc21`, the Ratio IC50 in [1] is 1.6. Also, the results for the IC50 in series [2] and in [3] were 28600 nM and 44900 nM, respectively.
For `O=C1OCc2ccc(OCCOc3ccc(F)cc3)cc21`, in that order: 43, 7.4 nM and 323 nM.
The Ki is the equilibrium dissociation constant of an inhibitor or competing ligand from its target. Turning to `O=C1OCc2ccc(OCCCc3ccccc3)cc21`, the Ki in series [7] worked out at 25 nM; in [8] it was 62 nM. For the same compound, the figures for the Activity in series [9] and in [10] were 45% and 86%, respectively. For the same compound, the Ratio IC50 in series [1] was found to be 16. Further, the results for the IC50 in [2] and in series [3] were 6.2 nM and 96 nM, respectively.
As for `O=C1OCc2ccc(OCc3ccc(C(F)(F)F)cc3)cc21`, the “inhibition (INH)” value in series [11] was “Active”. For the same compound, the results for the inhibitory constant (Ki) in series [12], in series [13] and in [14] were 0.46 nM, 0.6 nM and 0.7 nM, respectively. The Activity was 14% in series [15] and 68% in series [16]. Also, the Ratio IC50 in series [1] came to 214. The half-inhibitory concentration (IC50) stood at 1.4 nM in series [2] and 304 nM in series [3].
`Cc1ccc(CCOc2ccc3c(c2)C(=O)OC3)cc1`: the Ratio IC50 in series [1] was 90. Further, the IC50 worked out at 81 nM in series [2] and 7330 nM in series [3].
Taken in the same sequence, the figures for `O=C1OCc2ccc(OCCc3ccccc3)cc21` were 68, 47 nM and 3210 nM.
Turning to `O=C1OCc2ccc(OCc3ccc(Cl)cc3)cc21`, in series [1], the Ratio IC50 was determined as 61. For the same compound, the IC50 is 2.8 nM in series [2] and 172 nM in series [3].
For `O=C1OCc2ccc(OCC3CCCCC3)cc21`, in that order: 16, 12 nM and 185 nM.
Take `O=C1OCc2ccc(OCc3cccc(Br)c3)cc21`: the Ratio IC50 in [1] came to 180. The IC50 in series [2] stood at 3.5 nM; in [3], 629 nM.
Taken in the same sequence, the figures for `O=C1OCc2ccc(OCCOc3ccc(Cl)cc3)cc21` were 13, 11 nM and 137 nM.
Take `C#CCN(C)Cc1ccccc1` [PARGYLINE]: the Activity in series [17] amounted to 1%.
In the case of `O=C1OCc2ccc(OCCc3ccc(F)cc3)cc21`, the Ratio IC50 in series [1] was 16. Also, the results for the IC50 in series [2] and in [3] were 68 nM and 1070 nM, respectively.
For `O=C1OCc2ccc(OCCOc3ccccc3)cc21`, in that order: 106, 18 nM and 1910 nM.

For the origin of these results see ChEMBL document CHEMBL2390879, “Inhibition of monoamine oxidase by phthalide analogues” (Bioorg Med Chem Lett, 2013).
